Data as given in ChEMBL document CHEMBL4325822, “Discovery of a tetrazolyl β-carboline with in vitro and in vivo osteoprotective activity under estrogen-deficient conditions” (Medchemcomm, 2018).
One block for each molecule: values may come before it. Calls of active or inactive are those of the source. No cut-off for these calls is given here.

Legend:
[1] = Induction of osteoblast differentiation in Sprague-Dawley rat calvarial osteoblasts assessed as alkaline phosphatase activity after 48 hrs using PNPP as substrate by spectrophotometric method; assay type: functional, cell-based
In short: (§1)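 Calvarial osteoblasts at 2 × 10³ cells/well. Treated 48 h with varied concentrations in differentiation medium (5% charcoal-treated FBS, 10 mM β-glycerophosphate, 50 µg·mL⁻¹ ascorbic acid). Total ALP read with PNPP substrate at 405 nm. Cell-free wells check for compound interference with substrate or absorbance.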

[2] = tested on: Calvarial osteoblast; experiment: Induction of osteoblast differentiation in Sprague-Dawley rat calvarial osteoblasts assessed as alkaline phosphatase activity at 0.000001 to 1 uM after 48 hrs using PNPP as substrate by spectrophotometric method relative to control; assay type: functional, cell-based; in short: as §1
[3] = tested on: Calvarial osteoblast; experiment: Increase in OCN protein expression in Sprague-Dawley rat calvarial osteoblasts at 100 pM after 48 hrs by Western blot analysis; assay type: functional, cell-based
In short: (§2)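 Rat calvarial osteoblasts (pooled 1–2-day pups, collagenase/dispase digests) at 60–70% confluence treated 48 h. Whole-cell lysates immunoblotted with primary antibody overnight at 4 °C, then HRP secondary, with ECL detection. Densitometry gives fold change normalized to β-actin versus untreated cells. Mean ± SEM of three independent experiments.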

[4] = tested on: Calvarial osteoblast; experiment: Increase in Runx2 protein expression in Sprague-Dawley rat calvarial osteoblasts at 100 pM after 48 hrs by Western blot analysis; assay type: functional, cell-based; in short: as §2
[5] = Increase in Runx2 mRNA expression in Sprague-Dawley rat calvarial osteoblasts at 100 pM by RT-PCR method relative to control; assay type: functional, Calvarial osteoblast
[6] = Induction of osteoblast differentiation in Sprague-Dawley rat calvarial osteoblasts assessed as alkaline phosphatase activity at 100 pM after 48 hrs using PNPP as substrate by spectrophotometric method relative to control; assay type: functional; in short: as §1
[7] = Increase in BMP2 mRNA expression in Sprague-Dawley rat calvarial osteoblasts at 100 pM by RT-PCR method relative to control; assay type: functional, Calvarial osteoblast
In short: (§3)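 Primary calvarial osteoblasts were lysed in TRIzol after treatment, and total RNA was extracted. Transcripts were quantified by real-time PCR using the comparative CT (ΔΔCT) method.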

[8] = tested on: Calvarial osteoblast; experiment: Cytotoxicity against Sprague-Dawley rat calvarial osteoblasts assessed as reduction in cell viability at 0.000001 to 1 uM after 48 hrs by MTT assay; assay type: cell-based
In short: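 Osteoblasts came from pooled calvaria of 1-2-day-old Sprague-Dawley pups, isolated by sequential dispase/collagenase digestion. Cells were exposed to compound at 1 pM to 1 µM for 48 h, and viability was measured by MTT.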

[9] = tested on: Calvarial osteoblast; experiment: Osteogenic activity in Sprague-Dawley rat calvarial osteoblasts assessed as mineralized nodule formation at 100 pM after 21 days by alizarin red-S staining based light microscopic method; assay type: functional, cell-based
In short: (§4)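 Osteoblasts at 10,000–15,000 cells/cm² in duplicate plates, 21 days in differentiation medium, medium changed every 48 h. Cells fixed in 4% PFA, stained with alizarin red-S (40 mM, pH 4.5, 30 min) and photographed. Stain extracted with 10% acetic acid, pH brought to 4.5 with ammonium hydroxide, read at 405 nm, normalized to cell number.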

[10] = tested on: Calvarial osteoblast; experiment: Osteogenic activity in Sprague-Dawley rat calvarial osteoblasts assessed as mineralized nodule formation at 100 pM after 21 days by alizarin red-S staining based colorimetric method; assay type: functional; in short: as §4
[11] = tested on: Calvarial osteoblast; experiment: Increase in BMP2 protein expression in Sprague-Dawley rat calvarial osteoblasts at 100 pM after 48 hrs by Western blot analysis; assay type: functional, cell-based
In short: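 Rat calvarial osteoblasts at 60-70% confluence were treated 48 h. Whole-cell lysates were blotted, blocked in 5% milk, and probed with primary antibody overnight at 4 °C, then with HRP secondary and ECL detection. Densitometry was normalized to β-actin; fold change versus untreated cells, three independent experiments, mean ± SEM.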

[12] = Increase in OCN mRNA expression in Sprague-Dawley rat calvarial osteoblasts at 100 pM by RT-PCR method relative to control; assay type: functional, Calvarial osteoblast; in short: as §3
[13] = tested on: Calvarial osteoblast; experiment: Induction of osteoblast differentiation in Sprague-Dawley rat calvarial osteoblasts assessed as alkaline phosphatase activity at 10 nM after 48 hrs using PNPP as substrate by spectrophotometric method relative to control; assay type: functional; in short: as §1
[14] = Rattus norvegicus, Sprague-Dawley, Calvarial osteoblast, 48 h, read-out: EC50

EC50 ([1]; calvarial osteoblast): Not Active
Emax [2]: inactive
Compound: COC(=O)c1cc2c([nH]c3ccccc32)c(C(NCc2ccc(Cl)c(Cl)c2)c2nnnn2C(C)(C)C)n1 (stereo not drawn)

EC50 ([1]; calvarial osteoblast): Not Active
Emax [2]: inactive
Compound: CCOC(=O)c1cc2c([nH]c3ccccc32)c(C(c2nnnn2C(C)(C)C)N2CCN(c3ccc(F)cc3)CC2)n1 (stereo not drawn)

EC50 ([1]; calvarial osteoblast): Not Active
Emax [2]: inactive
Compound: CCOC(=O)c1cc2c([nH]c3ccccc32)c(C(c2nnnn2C(C)(C)C)N2CCOCC2)n1 (stereo not drawn)

EC50 ([1]; calvarial osteoblast): Not Active
Emax [2]: inactive
Compound: CCOC(=O)c1cc2c([nH]c3ccccc32)c(C(c2nnnn2C(C)(C)C)N2CCN(Cc3ccc4c(c3)OCO4)CC2)n1 (stereo not drawn)

The next lines start with the molecule.

Compound: COC(=O)c1cc2c([nH]c3ccccc32)c(C(c2nnnn2C(C)(C)C)N2CCN(c3ncccn3)CC2)n1 (stereo not drawn)
Activity [3]: Active
Activity [4]: Active
fold change (FC) [5]: 1.8 - 4.6
EC50 [1, 14]: 3270 nM
Emax at 0.0001 µM [6]: 80%
fold change (FC) [7]: 1.8 - 4.6
Activity [8]: Non-Toxic
Activity [9]: Active
Activity [10]: 48%
Activity [11]: Active
fold change (FC) [12]: 1.8 - 4.6

Compound: CCN1CCN(C(c2nc(C(=O)OC)cc3c2[nH]c2ccccc23)c2nnnn2C(C)(C)C)CC1 (stereo not drawn)
EC50 ([1]; calvarial osteoblast): Not Active
Emax [13]: inactive

Compound: COC(=O)c1cc2c([nH]c3ccccc32)c(C(NCc2ccccc2)c2nnnn2C(C)(C)C)n1 (stereo not drawn)
EC50 [1, 14]: 468 nM
Emax at 0.0001 µM [6]: 29%
